From ChEMBL document CHEMBL1155452, “Oncocin (VDKPPYLPRPRPPRRIYNR-NH2): a novel antibacterial peptide optimized against gram-negative human pathogens” (J Med Chem, 2010) come the findings set out here.

Series [1] has as its system Enterobacter cloacae. The experiment in a line: Antimicrobial activity against Enterobacter cloacae Ha89 after 20 hrs by broth microdilution method. The class given is functional. Particulars: Ha89, 20 h. Summed up:
(§1)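 Pathogens grown overnight on Columbia agar. Colonies suspended in 0.9% saline to OD 0.1, diluted 1:300 in 1% TSB, final (1-2) × 10^5 cfu/well. Peptides 2-fold serially diluted in 1% TSB from 128 to typically 0.5 μg/mL. Incubation at 37 °C; A595 read after 20 ± 2 h. MIC is the lowest concentration with absorbance not above medium only. Triplicate.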

Series [2] can be described thus: Toxicity in human erythrocytes assessed as hemolytic activity at 600 ug/ml after 1 hr. As to conditions: erythrocyte. The class given is cell-based. The essentials:
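Peptides 2-fold serially diluted from 600 to 5 μg/mL in PBS (pH 7.4), mixed 1:1 with 2% washed human erythrocytes in PBS, 37 °C for 1 h. After centrifugation at 1000g, supernatant A405 read. Triton X-100 0.1% as positive control, PBS as negative control.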

In series [3] the test system is Enterobacter cloacae. The experiment in a line: Antimicrobial activity against Enterobacter cloacae Ha185 after 20 hrs by broth microdilution method. The class given is functional. Particulars: Ha185, 20 h. The essentials: (§2)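 Pathogenic strains grown overnight on Columbia agar, colonies suspended in 0.9% saline to OD 0.1, diluted 1:300 in 1% TSB; final (1-2) × 10^5 cfu/well. Peptides 2-fold serially diluted in 1% TSB from 128 μg/mL, typically to 0.5 μg/mL. Incubated 37 °C, absorbance at 595 nm after 20 ± 2 h, in triplicate; MIC = lowest concentration with absorbance not exceeding medium only.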

The test system of series [4] is Stenotrophomonas. The series is described as follows: Antimicrobial activity against Stenotrophomonas ICB 7569 after 20 hrs by broth microdilution method. The class given is functional. As to conditions: ICB 7569, 20 h. The essentials: as §1
The next series relates to Micrococcus luteus. The experiment in a line: Antibacterial activity against Micrococcus luteus ATCC 10240 after 20 hrs by broth microdilution assay. The class given is functional. As to conditions: ATCC 10240, 20 h. The essentials: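 Nutrient-broth overnight cultures diluted in 1% TSB; E. coli BL21AI 7.5 × 10^5 cells/well, M. luteus ATCC 10240 2 × 10^6 cells/well. Peptides serially 2-fold diluted in 1% TSB from 128 to typically 0.5 μg/mL. Incubation at 37 °C; A595 read after 20 ± 2 h. MIC is the lowest concentration with absorbance not above medium only. Triplicate.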

A further series concerns Klebsiella pneumoniae. The experiment in a line: Antimicrobial activity against Klebsiella pneumoniae 8085 after 20 hrs by broth microdilution method. The class given is functional. As to conditions: Klebsiella pneumoniae, 8085, 20 h. The essentials:
as §1

Series [5] has as its system Escherichia coli. The experiment in a line: Antimicrobial activity against Escherichia coli 8474 after 20 hrs by broth microdilution method. The class given is functional. Particulars: Escherichia coli, 8474, 20 h. The essentials:
as §1

Series [6] deals with Escherichia coli. The series is described as follows: Antimicrobial activity against Escherichia coli 455/7 after 20 hrs by broth microdilution method. The class given is functional. As to conditions: 455/7, 20 h. The essentials: as §1
Series [7] deals with Acinetobacter baumannii. The series is described as follows: Antimicrobial activity against Acinetobacter baumannii ICB 9250 after 20 hrs by broth microdilution method. The class given is functional. As to conditions: ICB 9250, 20 h. Summed up: as §1
Series [8] relates to Escherichia coli. The series is described as follows: Antimicrobial activity against Escherichia coli 70502001 after 20 hrs by broth microdilution method. The class given is functional. As to conditions: Escherichia coli, 70502001, 20 h. Summed up: as §1
A short description of series [9]: Stability in 25% mouse serum assessed as compound remaining at 75 ug/ml after 2 hrs by MALDI-TOF-MS analysis. Particulars: read-out: Stability. The class given is ADME, cell-free. Summed up: (§3)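 Peptide at 75 μg/mL final in pooled mouse serum (undiluted or 25% v:v aqueous), 37 °C. Triplicate aliquots taken at 0, 30, 60, 120 and 240 min and precipitated with 3% TCA on ice for 10 min. Supernatant neutralized with NaOH and analysed by RP-HPLC on C18 with TFA-containing gradient. Amounts expressed relative to 0 min; metabolites identified by MALDI-TOF-MS.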

The test system of series [10] is Enterobacter cloacae. The experiment in a line: Antimicrobial activity against Enterobacter cloacae Ha089 after 20 hrs by broth microdilution method. The class given is functional. Particulars: Ha089, 20 h. The essentials:
as §1

Series [11] concerns Pseudomonas aeruginosa. The series is described as follows: Antimicrobial activity against Pseudomonas aeruginosa DSM 3227 after 20 hrs by broth microdilution method. The class given is functional. As to conditions: DSM 3227, 20 h. Summed up:
as §2

For series [12], the system named is Enterobacter cloacae. The series is described as follows: Antimicrobial activity against Enterobacter cloacae 34654 after 20 hrs by broth microdilution method. The class given is functional. Particulars: Enterobacter cloacae, 34654, 20 h. The essentials: as §1
Series [13] relates to Stenotrophomonas. The series is described as follows: Antimicrobial activity against Stenotrophomonas ICB 7789 after 20 hrs by broth microdilution method. Particulars: ICB 7789, 20 h. The class given is functional. The essentials:
as §1

For series [14], the system named is Acinetobacter baumannii. The experiment in a line: Antimicrobial activity against Acinetobacter baumannii ICB 14072 after 20 hrs by broth microdilution method. As to conditions: ICB 14072, 20 h. The class given is functional. Summed up:
as §1

The test system of series [15] is Pseudomonas aeruginosa. The series is described as follows: Antimicrobial activity against Pseudomonas aeruginosa 70108001 after 20 hrs by broth microdilution method. The class given is functional. As to conditions: Pseudomonas aeruginosa, 70108001, 20 h. Summed up:
as §2

Series [16] concerns Pseudomonas aeruginosa. The series is described as follows: Antimicrobial activity against Pseudomonas aeruginosa 60811001 after 20 hrs by broth microdilution method. The class given is functional. Particulars: Pseudomonas aeruginosa, 60811001, 20 h. Summed up: as §2
The nature of series [17]: Stability in 25% mouse serum assessed as half life at 75 ug/ml by MALDI-TOF-MS analysis. The class given is ADME, cell-free. Summed up:
as §3

H-VDKPPYLPRPRPPRRIYNR-NH2 [ONCOCIN]: the minimal inhibitory concentration (MIC) with Enterobacter cloacae [1] came to 0.25 µg/mL; in the series with Enterobacter cloacae [3], 0.5 µg/mL; in the series with Stenotrophomonas [4] it was 8 µg/mL; against Micrococcus luteus it was 8 µg/mL; with Klebsiella pneumoniae, 0.5 µg/mL; in the series with Escherichia coli [5], 0.5 µg/mL. Also, the minimal inhibitory concentration (MIC) against Escherichia coli [6] came out at 0.5 µg/mL; with Acinetobacter baumannii [7], 0.5 µg/mL; against Escherichia coli [8], 1 µg/mL; with Enterobacter cloacae [10] it was 0.125 µg/mL; against Pseudomonas aeruginosa [11], 4 µg/mL; against Enterobacter cloacae [12], 0.25 µg/mL. Further, the MIC worked out at 32 µg/mL against Stenotrophomonas [13], 1 µg/mL against Acinetobacter baumannii [14], 4 µg/mL against Pseudomonas aeruginosa [15] and 2 µg/mL against Pseudomonas aeruginosa [16]. The Activity result in series [2] is recorded as “Non-toxic”. In addition, in [9], the remaining at 2 h, 75 ug/ml was found to be 60%. In addition, the half-life at 75 ug/ml in series [17] is 1.17 h.
